This is a sample that favours compounds with a hit; in the whole collection about 2.2% have one here.
Mcl1 Bid PPI: Mcl-1/Bid binding inhibitors, primary screen, biochemical, TR-FRET, 1536-well; TR-FRET Mcl-1/Bid-Dy647 peptide binding; inhibition, % at 21.7 µM; 220,000 tested, 0.97% active;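 active means compounds that cut the binding signal by more than half at the single screening dose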;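 further: His-tagged Mcl-1 with europium anti-His antibody binding Bid BH3 peptide; 0% = Mcl-1 plus peptide wells and 100% = peptide-only wells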
Mcl1 Noxa PPI: Mcl-1/Noxa binding inhibitors, primary screen, biochemical, TR-FRET, 1536-well | inhibition, % at 21.7 µM | TR-FRET Mcl-1/Noxa peptide binding, 2 h | 220,000 tested, 1.5% active | AID 1022, 2008;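 active means compounds that cut the protein-peptide binding signal by more than 50% relative to plate controls in a single-dose test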;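 further: His-tagged Mcl-1 with rhodamine Noxa BH3 peptide and terbium anti-His antibody; 0% = Mcl-1 plus Noxa peptide wells and 100% = peptide-only wells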
MCL1-BIM inh: inhibitors of MCL1 binding to BIM-BH3, primary screen, biochemical, fluorescence polarization; Induced myeloid leukemia cell differentiation protein Mcl-1 (Homo sapiens), Q07820; GST-MCL1 / FITC-Bim-BH3 fluorescence polarization; inhibition, % at 10.9 µM; 320,000 tested, 0.68% active; AID 2057, 2009;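 active means inhibition above the mean inhibition of all tested compounds plus 3 SD, set per campaign, cut at about 40% in these data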;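 further: 0% = DMSO wells and 100% = unlabeled Bim-BH3 peptide control; higher means more loss of mP so more displacement of Bim peptide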
Bim-Mcl-1: inhibitors of Bim peptide binding to Mcl-1, primary screen, biochemical, bead-based flow cytometry, multiplex; inhibition, % at 10 µM; Bim peptide-Mcl-1 binding; 190,000 tested, 0.1% active; Induced myeloid leukemia cell differentiation protein Mcl-1 (Homo sapiens), Q07820; in the data active means inhibition above about 40%;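 further: 0% = no compound tracer wells and 100% = peptide blocker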
EBV gp42 inh: Epstein-Barr virus gp42 inhibitors, primary screen, biochemical, uHTS, fluorescence polarization; Fluorescence polarization binding assay, mP read-out; inhibition, % (tested at 21.74 µM); 220,000 tested, 0.42% active; in the data active means inhibition above about 50%
Target sequence (Q1HVG2 whole entry, looked up): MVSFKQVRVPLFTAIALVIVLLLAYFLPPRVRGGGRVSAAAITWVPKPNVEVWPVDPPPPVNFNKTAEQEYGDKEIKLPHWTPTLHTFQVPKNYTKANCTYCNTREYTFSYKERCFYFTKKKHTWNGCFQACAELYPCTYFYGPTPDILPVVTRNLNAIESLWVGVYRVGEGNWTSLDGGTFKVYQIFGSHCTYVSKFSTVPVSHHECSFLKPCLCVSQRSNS
RBBP9 inh: human RBBP9 inhibitors, primary screen, biochemical, fluorescence polarization, FP-Rh probe, HTS | Serine hydrolase RBBP9 (Homo sapiens), O75884 | recombinant RBBP9 | inhibition, % at 7.94 µM | 220,000 tested, 0.2% active | AID 1515, 2009;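 active means inhibition above the campaign mean of all tested compounds plus 3 SD, cut at about 14% in these data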;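 further: plate controls were DMSO wells with RBBP9 for no effect and wells lacking RBBP9 protein for full effect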
Target sequence (O75884 whole entry, looked up): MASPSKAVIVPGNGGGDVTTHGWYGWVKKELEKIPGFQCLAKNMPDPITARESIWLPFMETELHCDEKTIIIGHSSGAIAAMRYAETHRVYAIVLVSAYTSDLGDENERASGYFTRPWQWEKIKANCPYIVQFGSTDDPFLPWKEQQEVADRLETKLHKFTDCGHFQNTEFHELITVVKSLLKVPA
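system = RBBP9 protein | input = RBBP9 at 2.5 µM in dispensed solution, before mixing | measured by = fluorescence polarization (mP), excitation 525 nm, emission 598 nm | incubation = enzyme-compound preincubation 30 min, then probe labeling 45 min, 25 °C | buffer or medium = Tris-NaCl-Pluronic buffer, pH 8.0 | compound = single dose 7.94 µM | also added = FP-Rh probe, 375 nM dispensing solution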
Bcl-xL conf: Bcl-xL inhibitors blocking Bim BH3 binding, confirmation, counter-screen for MCL1 inhibitor project, biochemical, fluorescence polarization; shares compounds with MCL1-BIM inh; GST-Bcl-xL / FITC-Bim BH3 peptide FP binding; inhibition, % at 10.9 µM; 1,700 tested, 54% active;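 active means inhibition above a cutoff equal to the mean inhibition of all tested compounds plus 3 SD, cut at about 30% in these data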;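 further: 0% = DMSO wells and 100% = unlabeled Bim BH3 control peptide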
Target sequence (Q07817 whole entry, looked up): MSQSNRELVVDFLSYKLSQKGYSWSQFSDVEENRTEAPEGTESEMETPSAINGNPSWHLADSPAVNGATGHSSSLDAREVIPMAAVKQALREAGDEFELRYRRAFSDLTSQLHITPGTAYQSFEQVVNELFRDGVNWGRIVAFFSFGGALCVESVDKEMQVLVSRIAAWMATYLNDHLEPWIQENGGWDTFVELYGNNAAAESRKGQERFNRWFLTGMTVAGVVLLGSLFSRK
MCL1 inh confirm: inhibitors of MCL1 binding to BIM-BH3, confirmation, biochemical, fluorescence polarization, triplicate; shares compounds with MCL1-BIM inh; GST-MCL1 / FITC-Bim-BH3 fluorescence polarization; inhibition, % at 10.9 µM; 1,700 tested, 61% active;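 active means inhibition above the average of all tested compounds plus 3 SD, cut at about 40% in these data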;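 further: 0% = DMSO wells and 100% = unlabeled Bim-BH3 control peptide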
An asterisk follows results filed as active; i = inactive; . = no result shown; + = active, no number; ! = not confirmed by another sample.

SMILES | Mcl1 Bid PPI | Mcl1 Noxa PPI | MCL1-BIM inh | Bim-Mcl-1 | EBV gp42 inh | RBBP9 inh | Bcl-xL conf | MCL1 inh confirm
CCS(=O)(=O)NCc1ccc2[nH]c3c(c2c1)CCCC3 | -40 | 3 | 73* | -3 | 12 | -7 | 49* | 70*
CC(C)(CNC(=O)c1cccc(NS(=O)(=O)c2ccc(Br)cc2)c1)N1CCOCC1 | . | . | 0 | . | . | . | . | .
CCOc1cc(C2C3=C(CCCC3=O)N(C)C3=C2C(=O)CCC3)cc(Cl)c1O | -22 | 8 | 50* | 0 | 8 | 5 | 26 | 24
COc1cc(OC)c(NC(=O)c2sc3ncn(CC(=O)N4CCOCC4)c(=O)c3c2C)cc1Cl | . | . | 4 | . | . | . | . | .
O=C(O)/C=C/c1ccc([N+](=O)[O-])o1 | -5 | 19 | 12 | 1 | -7 | -10 | . | .
COc1ccc(Br)cc1-c1noc(-c2ccncc2)n1 | -30 | -10 | 66* | -1 | -19 | -7 | 7 | -1
O=C1NC(=S)S/C1=C/c1ccc(N2CCOCC2)o1 | -54 | i | 65* | 12 | 6 | -1 | 39* | 32
O=C(CNC(=O)/C=C/c1ccco1)N=Nc1c(O)[nH]c2ccccc12 | . | . | 42* | . | . | . | 28 | 57*
NC(=O)c1ccc[n+](CC(=O)c2ccc(F)cc2)c1 | -28 | -22 | -4 | . | -3 | -6 | . | .
Cc1ccc(C2C(C(=O)c3cccs3)=C(O)C(=O)N2c2nnc(C)s2)cc1 (configuration not stated) | -14 | 15 | 86* | -1 | 123* | -10 | 123* | 143*
Nc1ccc(S(=O)(=O)Nc2nc3ccccc3o2)cc1 | . | . | 45* | . | . | . | 28 | 47*
CC1CCC(NC(=O)CCS(=O)(=O)c2ccc3c(c2)CCN3C(=O)C2CC2)CC1 (configuration not stated) | . | . | 5 | . | . | . | . | .
COc1cccc(C2Nc3c(F)cc(Br)cc3C3C=CCC32)c1OC (configuration not stated) | -11 | -6 | 4 | 5 | -4 | -1 | . | .
CC(=O)Nc1nc2n(n1)C(c1ccccc1)C=C(c1ccccc1)N2 (configuration not stated) | -12 | 9 | 53* | -1 | 32 | -4 | 57* | 80*
N#CC1=C(N)Oc2cc(N)ccc2C1c1ccc(F)cc1F (configuration not stated) | . | . | 54* | . | . | . | 23 | 23
CCC(=O)OCCNc1cc(Sc2nc3ccccc3s2)c2nonc2c1[N+](=O)[O-] | -100 | 58* | 60* | 2 | 33 | 0 | 56* | 72*
COc1cc(CN2CCC(C(=O)NCC(C)(C)CN(C)C)CC2)ccc1OCc1ccccc1 | . | . | 0 | . | . | . | . | .
O=C1C=C(Nc2ccccc2O)c2ccccc2C1=O | -23 | 11 | 100* | -1 | 10 | -7 | 15 | 16
O=C(N/N=C/c1ccncc1)c1cc([N+](=O)[O-])cc([N+](=O)[O-])c1O | 9 | 84* | 43* | -2 | -15 | -1 | 12 | 49*
O=S(=O)([N-]c1nc2ccccc2nc1-[n+]1ccc(-c2ccncc2)cc1)c1ccccc1 | -19 | 21 | + | 2 | 56* | -7 | 150* | 183*
CC(=O)/C(C#N)=C1\NC(=O)C(Cc2ccccc2C)S1 (configuration not stated) | -20 | 9 | 0 | . | -8 | -2 | . | .
COc1cc(C2NC(=O)NC(C)=C2C(=O)OCC2CCCCC2)ccc1O (configuration not stated) | . | . | 4 | . | . | . | . | .
CC(=O)n1c2ccccc2c2ccccc21 | -10 | -12 | 5 | -1 | -13 | -3 | . | .
COc1ccc2oc(C(=O)OC(C)C(=O)NCc3ccccc3)c(C)c2c1 (configuration not stated) | . | . | 44* | . | . | . | 6 | 2
Cc1ccc(-c2nc(NCc3ccco3)c3ccccc3n2)cc1 | -18 | 17 | 6 | 0 | -13 | -10 | . | .
SMILES | Mcl1 Bid PPI | Mcl1 Noxa PPI | MCL1-BIM inh | Bim-Mcl-1 | EBV gp42 inh | RBBP9 inh | Bcl-xL conf | MCL1 inh confirm
CC(C)(C)SC(=O)C[C@@H]1NS(=O)(=O)OC2CCCCC21 (some centres not stated) | . | . | 2 | . | . | . | . | .
CCc1nnc(NC(=O)c2ccc(COc3ccccc3Cl)o2)s1 | . | . | 5 | . | . | . | . | .
CCOC(=O)C1CCN(C(=O)C2CCCN(S(=O)(=O)c3ccc(OCC)c(Cl)c3)C2)CC1 (configuration not stated) | . | . | 0 | . | . | . | . | .
COC(=O)CCC(=O)OC1(C)C(=O)C=C2C=C(C3CC3)OC=C2C1=O (configuration not stated) | . | . | 55* | . | . | . | 48* | 70*
CC(=O)N1CCN(c2nc(CC(C)C)c3c(c2C#N)CCC3)CC1 | -10 | 11 | + | 0 | 4 | 3 | 19 | 30
CC(=O)c1ccccc1C(=O)N1CCCC(C(=O)c2ccc(C(F)(F)F)cc2)C1 (configuration not stated) | . | . | -1 | . | . | . | . | .
CC(=O)NC(C)C(=O)OCC(=O)c1ccc(-c2ccccc2)cc1 (configuration not stated) | -4 | 2 | -6 | 5 | -5 | -9 | . | .
Cc1ccc(C)c(C(=O)CCC(=O)OCn2nnc3ccccc3c2=O)c1 | . | . | 85* | . | . | . | 12 | 9
COc1cc2c3nnc(-c4ccc(F)cc4)c-3cn(Cc3ccc(F)cc3)c2cc1OC | -36 | -43 | 58* | 0 | -92 | -10 | 84* | 83*
CC1=Nc2ccccc2/C1=C\c1nc(-c2ccc(C(F)(F)F)cc2)oc1O | 3 | -2 | 58* | -1 | 40 | 1 | 100* | 126*
O=C(NCc1cccnc1)c1ccc(S(=O)(=O)N2CCCCC2)cc1 | 9 | 24 | 1 | 0 | -5 | -1 | . | .
Cc1ccc(OCC(=O)c2ccc(Cl)s2)c([N+](=O)[O-])n1 | -105 | 49 | 18 | -1 | -6 | -3 | . | .
C/C(=N\NC(=O)c1cc(C)oc1C)c1ccc(C)c([N+](=O)[O-])c1 | . | . | 3 | . | . | . | . | .
CCOC(=O)c1c(/N=C/c2cccc([N+](=O)[O-])c2O)sc(C)c1C | -16 | 27 | 55* | -1 | 2 | -3 | 16 | 22

Source: PubChem
